Reference: ChEMBL document CHEMBL1149318, “(Z)- and (E)-[2-Fluoro-2-(hydroxymethyl)cyclopropylidene]methylpurines and -pyrimidines, a new class of methylenecyclopropane analogues of nucleosides: synthesis and antiviral activity” (J Med Chem, 2004)

Legend:
Human betaherpesvirus 5 [1] = assay: Inhibition of HCMV AD169 replication in HFF cells by CPE inhibition assay; assay type: functional, organism-based; details: Human betaherpesvirus 5, AD169, HFF
Outline: (§1)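 Cytopathic effect inhibition assay in HFF culture (HCMV AD169; HSV-1 and HSV-2). Cytotoxicity by neutral red uptake.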

[2] = Cytotoxicity against Daudi cells; assay type: cell-based; details: human
[3] = Cytotoxicity against HFF cells by neutral red uptake assay; assay type: cell-based; details: human
Outline: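 Human foreskin fibroblast (HFF) cultures, as used for the HCMV assays, exposed to analogues. Cytotoxicity read by neutral red uptake.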

Human gammaherpesvirus 4 [4] = assay: Inhibition of EBV replication in Daudi cells by VCA ELISA; assay type: functional, organism-based; details: human gammaherpesvirus 4, Daudi
Outline: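 Viral capsid antigen (VCA) ELISA in Daudi cells; EC50 from capsid antigen signal. Cytotoxicity measured in CEM cells.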

Human alphaherpesvirus 1 [5] = assay: Inhibition of HSV1 replication in BSC1 cells by ELISA; assay type: functional, organism-based; details: Human alphaherpesvirus 1, BSC-1
Outline: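 HSV-1 in BSC-1 cells, read by ELISA; cytotoxicity determined in KB cells.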

Hepatitis B virus = assay: Inhibition of HBV replication in 2.2.15 cells by DNA hybridization assay; assay type: functional, organism-based; details: HepG2 2.2.15
Outline: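 HBV in 2.2.15 cells; viral DNA quantified by DNA hybridization to give EC50.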

[6] = Cytotoxicity against HFF cells by visual cytotoxicity; assay type: cell-based; details: human
Outline: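 HFF cultures exposed to analogues. Cytotoxicity scored visually.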

CCRF-CEM = assay: Cytotoxicity against CEM cells; assay type: functional; details: Homo sapiens
Human alphaherpesvirus 1 [7] = assay: Inhibition of HSV1 in Vero cells by plaque reduction assay; details: Human alphaherpesvirus 1, Vero
Human alphaherpesvirus 3 = assay: Inhibition of VZV replication in HFF cells by CPE assay; assay type: functional, organism-based; details: Human alphaherpesvirus 3, HFF
Human alphaherpesvirus 2 = assay: Inhibition of HSV2 in HFF cells by CPE assay; assay type: functional, organism-based; details: Human alphaherpesvirus 2, HFF; outline: as §1
Human betaherpesvirus 5 [8] = assay: Inhibition of HCMV Towne replication in HFF cells by plaque reduction assay; assay type: functional, organism-based; details: Human betaherpesvirus 5, Towne
Outline: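 Plaque reduction assay in HFF culture with HCMV Towne strain; cytotoxicity by neutral red uptake.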

[9] = Cytotoxicity against MT2 cells; assay type: cell-based; details: human
Outline: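 Uninfected MT-2 (2 × 10^3 cells) or MT-4 (3 × 10^4 cells) cultured with analogues. Viability read by MTT assay after day 7 (MT-2) or day 5 (MT-4). Run in duplicate.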

Human gammaherpesvirus 4 [10] = assay: Inhibition of EBV replication in H1 cells by DNA hybridization assay; assay type: functional, organism-based; details: human gammaherpesvirus 4, H1
Outline: (§2)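 EBV DNA hybridization assay in Daudi or H-1 cells; EC50 derived from viral DNA signal. Cytotoxicity for these EBV assays measured in CEM cells.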

[11] = Cytotoxicity against HFF cells; assay type: cell-based; details: human
Human alphaherpesvirus 1 [12] = assay: Inhibition of HSV1 in HFF cells by CPE assay; assay type: functional, organism-based; details: Human alphaherpesvirus 1, HFF; outline: as §1
[13] = Cytotoxicity against Vero cells; assay type: cell-based; details: chlorocebus sabaeus
[14] = Inhibition of HSV2 in Vero cells by plaque reduction assay; assay type: cell-based; details: Chlorocebus sabaeus
Outline: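 Plaque reduction assay in Vero cells with HSV-1 or HSV-2.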

[15] = test system: Human immunodeficiency virus 1; assay: Inhibition of HIV1 LAI replication in MT2 by CPE assay; assay type: functional, organism-based; details: Human immunodeficiency virus 1, LAI
Outline: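 HIV-1 LAI, 100 TCID50, used to infect MT-2 (2 × 10^3) or MT-4 (3 × 10^4) cells, which are then cultured with test analogue. EC50 read by MTT assay on day 7 (MT-2) or day 5 (MT-4). Assays run in duplicate.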

Human gammaherpesvirus 4 [16] = assay: Inhibition of EBV replication in Daudi cells by DNA hybridization assay; assay type: functional, organism-based; details: human gammaherpesvirus 4, Daudi; outline: as §2

SMILES	EC50 (Human betaherpesvirus 5 [1])	CC50 [2]	CC50 [3]	EC50 (Human gammaherpesvirus 4 [4])	EC50 (Human alphaherpesvirus 1 [5])	EC50 (Hepatitis B virus)	CC50 [6]	CC50 (CCRF-CEM)	EC50 (Human alphaherpesvirus 1 [7])	EC50 (Human alphaherpesvirus 3)	EC50 (Human alphaherpesvirus 2)	EC50 (Human betaherpesvirus 5 [8])	CC50 [9]	EC50 (Human gammaherpesvirus 4 [10])	CC50 [11]	EC50 (Human alphaherpesvirus 1 [12])	CC50 [13]	EC50 [14]	EC50 [15]	EC50 (Human gammaherpesvirus 4 [16])
Nc1nc2c(ncn2/C=C2/CC2(F)CO)c(=O)[nH]1 (stereo not given)	> 79.6 µM	> 199 µM	> 398 µM	4.8 µM	> 100 µM	> 20 µM	> 100 µM	> 100 µM	> 50 µM	> 79.6 µM	> 80 µM	> 100 µM	> 100 µM	> 20 µM	> 400 µM	> 80 µM	> 100 µM	> 50 µM	> 100 µM	–
Cc1cn(/C=C2\CC2(F)CO)c(=O)[nH]c1=O (stereo not given)	> 442 µM	> 221 µM	> 442 µM	> 221 µM	40 µM	> 20 µM	> 100 µM	> 100 µM	> 50 µM	> 442 µM	> 80 µM	> 100 µM	> 100 µM	> 20 µM	> 400 µM	> 80 µM	> 100 µM	> 50 µM	> 100 µM	–
Nc1nc2c(ncn2COCCO)c(=O)[nH]1 [ACYCLOVIR]	–	> 222 µM	–	–	10 µM	–	–	–	–	–	–	–	–	–	> 444 µM	–	–	–	–	5.3 µM
Nc1nc2c(ncn2COC(CO)CO)c(=O)[nH]1 [GANCICLOVIR]	2.2 µM	–	> 392 µM	–	–	–	> 100 µM	–	> 50 µM	–	–	2.1 µM	–	–	–	–	–	–	–	–
Nc1ccn([C@@H]2CS[C@H](CO)O2)c(=O)n1 [LAMIVUDINE]	–	–	–	–	–	–	–	> 100 µM	–	–	–	–	–	–	–	–	–	–	–	–
Cc1cn([C@H]2C[C@H](N=[N+]=[N-])[C@@H](CO)O2)c(=O)[nH]c1=O [ZIDOVUDINE]	–	–	–	–	–	–	–	–	–	–	–	–	> 10 µM	–	–	–	–	–	0.02 µM	–
